# From PubChem
# In the library only some 2% were active in any assay of this set; here they are far more common.
# LMPTP inh: LMPTP (human) inhibition; 0.22% of 360,000 active; recombinant LMPTP-A, OMFP fluorogenic substrate, fluorescence intensity; inhibition, % at 20 µM; AID 651560;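 active = compounds that cut the enzyme signal by at least half of the control window in the single-dose screen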;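 also: plate controls were DMSO wells with enzyme plus substrate for no effect and substrate without enzyme for full effect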
#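 Assay system: LMPTP-A phosphatase enzyme | Input: 0.625 nM enzyme | Also added: Fluorogenic phosphatase substrate OMFP at 400 µM final | Compound dosing: One test concentration per compound, 20 µM, with 3% DMSO overall | Schedule: 50 min enzyme reaction at room temperature, protected from light | Signal: Fluorescence intensity | Benchmarks: no-enzyme and uninhibited controls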
# STEP inh: blocks human striatal-enriched tyrosine phosphatase. inhibition, % at 20 µM. AID 588621. 0.25% of 360,000 active. recombinant STEP, OMFP fluorogenic substrate, fluorescence;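 active = inhibition at 20 µM, scaled per plate between control wells, above about 37%, limit read from the data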;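 also: 0% = DMSO with enzyme and substrate and 100% = substrate only without enzyme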
#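 Material: STEP (striatal-enriched tyrosine phosphatase) enzyme, cell-free | Medium: 50 mM Bis-Tris pH 6.0 with 2.5 mM DTT and 0.005% Tween 20 | Read-out: Percent inhibition scaled to no-enzyme and uninhibited-enzyme controls, plate-pattern corrected | Signal: Fluorescence read at 480 nm ex / 540 nm em | Times: 20 min reaction, room temperature, in the dark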
# Scp-1 inhibitor: blocks human Scp-1 phosphatase activity; Recombinant Scp1, phosphopeptide, malachite green phosphate absorbance; inhibition, % at 20 µM; 0.88% of 340,000 active; Q9GZU7;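 active = inhibition above about 50% at 20 µM, limit read from the data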;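 also: plate controls were DMSO wells with enzyme for no effect and wells lacking enzyme for full effect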
#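 Incubation: 45 min enzyme reaction at room temperature / System: truncated SCP-1 phosphatase (76-261aa) / Reagent: Phospho 17-mer peptide substrate / Buffer or medium: Acidic Tris acetate buffer with magnesium and detergent / Signal: absorbance at 630 nm / Doses: one concentration, 20 µM, with 1.0% DMSO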
# Rpn11 inh: inhibitors of human proteasome Rpn11. O00487. human 26S proteasome, Ub4-pepOG fluorescence polarization; 20S core pre-blocked with epoxomicin. inhibition, % at 20 µM. 0.59% of 360,000 active. AID 588493;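 active = inhibition at 20 µM, scaled to each plate's controls, above about 33%, limit read from the data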
# DNMT1 inh: DNMT1 (human) enzyme inhibition; 0.83% of 360,000 active; inhibition (reported as % activation of signal), % at 10 µM; AID 588458; P26358; DNMT1 molecular beacon, Hinp1I cleavage, fluorescence; in the data active = inhibition above about 50%
# Rpn11 confirm: Rpn11 inhibition confirmation, single concentration; 29% of 1,900 active; inhibition, % at 20 µM; shares compounds with Rpn11 inh; AID 602318; purified human 26S proteasome, Ub4-pepOG fluorescence polarization; proteasome pretreated with epoxomicin
# MMP-2 inh: blocks human MMP-2, flagging nonselective RPN11 hits | recombinant MMP-2, FRET peptide cleavage fluorescence | 4% of 1,900 active | inhibition, % at 20 µM | shares compounds with Rpn11 inh;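 also: human MMP-2 activated beforehand with APMA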
# Thrombin inh: counter-screen for RPN11 inhibitors: inhibition of bovine thrombin; shares compounds with Rpn11 inh; bovine thrombin cleavage of Ub4-pepOG, fluorescence polarization; inhibition, % at 20 µM; 13% of 1,900 active;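 active = mean inhibition at least 40% at 20 µM, or signal 3 deviations below plate average, so some actives read negative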;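 also: plate controls were thrombin with DMSO for no effect and buffer wells lacking thrombin for full effect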
# * hit, by the source's call; · = no result shown; + = active, no number. Rule as the data show it, unless noted: active = inhibition above about 40%; inactive = the rest.
SMILES,LMPTP inh,STEP inh,Scp-1 inhibitor,Rpn11 inh,DNMT1 inh,Rpn11 confirm,MMP-2 inh,Thrombin inh
O=C1N(Cc2cccc(Cl)c2)C[C@@H]2C[C@@H](c3cccc4cccnc34)N3CCC[C@@]123,2,-1,1,65*,2,4,-30,6
COc1cccc(N(C(=O)c2cccs2)c2nc3ccccc3s2)c1,3,0,-20,111*,0,-15,13,14
Nc1ccc(Nc2ccccc2N)cc1,3,-2,9,35*,-48,1,-16,-2
Cc1cn(C2CCCCC2)c(=O)n(-c2ccccc2)c1=O,-3,1,-3,-4,5,·,·,·
CCC(C)Sc1ccc([C@@H]2[C@H]3C(=O)N(CC)C(=O)[C@H]3[C@]3(C(=O)OC)CCCCN23)cc1 (stereo partly specified),3,2,-5,50*,-9,105*,0,69*
Cc1ccc(C2CC(c3cccs3)=NN2C(=O)CCl)cc1 (stereo unspecified),-2,-1,-4,46*,17,8,-8,8
CCOC(=O)c1sc2nc(CSc3ccccc3Cl)[nH]c(=O)c2c1C,-2,0,-5,·,4,·,·,·
COc1cc(NC(C)CCCNC(C)C)c2ncccc2c1OC (stereo unspecified),-1,-2,-3,-20,-5,·,·,·
C[C@H](CO)N1C[C@H](C)[C@@H](CN(C)C(=O)NC2CCCCC2)Oc2ccc(NS(=O)(=O)c3cn(C)cn3)cc2C1=O,0,-2,25,-9,7,·,·,·
CCCC1Nc2ccc(C(=O)O)cc2C2C=CCC12 (stereo unspecified),1,4,6,-40,32,·,·,·
O=C(NCC(F)(F)F)C1C(=O)Nc2ccccc2C(=O)N1Cc1ccccc1 (stereo unspecified),-1,·,·,·,·,·,·,·
CCCS(=O)(=O)NC(=O)C1(C)CCN(C(=O)c2ccc(F)c(Cl)c2)C1 (stereo unspecified),-1,-3,·,0,3,·,·,·
O=c1cc(O)c2c(=O)n(C3CCCCC3)c3ccccc3c2o1,0,2,-5,62*,15,25,-30,6
COc1ccc(S(=O)(=O)N(C)CC(=O)NCCCn2ccnc2)cc1Cl,-2,1,-7,0,0,·,·,·
Cc1cccc(CSc2cccc3cccnc23)c1,0,-1,0,70*,-28,42*,-20,-6
CCOc1ccc(S(=O)(=O)NCc2cccnc2)cc1NC(=O)c1ccccc1,0,-2,27,7,2,·,·,·
CC1(C)CC(=O)C=C(Nc2ccc(OCC(F)(F)C(F)F)cc2)C1,-1,0,-2,105*,-1,9,15,3
O=C1OC(c2ccco2)=N/C1=C\c1ccc(-c2cccc(C(F)(F)F)c2)o1,1,0,0,16,14,·,·,·
COc1ccccc1N(C)c1cc2c(c3c1ccn3C)C1CCC2O1 (stereo unspecified),3,0,·,42*,20,-8,-57,3
CCN1CCN(S(=O)(=O)c2ccc(C(=O)Nc3sc4c(c3C(N)=O)CCN(CC)C4)cc2)CC1,7,9,-8,59*,-4,2,-52,-2
CCN(CC)S(=O)(=O)c1cc(OC)ccc1N=Nc1ccc(O)c2ncccc12,10,4,15,50*,-8,48*,43*,0
CCOC(=O)CSc1cccc2cccnc12,-3,3,-10,63*,-21,12,-32,-10
COc1ccc2nc(/C(C#N)=C\c3ccc(C(=O)O)cc3)[nH]c2c1,1,0,3,43*,-3,33,-23,27
CCNC(=O)C1(C)CCCN(Cc2cc(-c3ccccc3)n(C)n2)C1 (stereo unspecified),0,-2,·,9,7,·,·,·
CCc1cccc(OCCCCNCCCOC)c1,-1,-1,-5,1,-1,·,·,·
O=C1C(C=NCc2ccncc2)=C(O)c2ccccc21,0,1,5,2,-2,·,·,·
